The record followed here is ChEMBL document CHEMBL1139477, “Synthesis and evaluation of estrogen receptor ligands with bridged oxabicyclic cores containing a diarylethylene motif: estrogen antagonists of unusual structure” (J Med Chem, 2005).

Assay [1] addresses T1, Estrogen receptor (Homo sapiens) (UniProt P03372).
T1 sequence (whole entry): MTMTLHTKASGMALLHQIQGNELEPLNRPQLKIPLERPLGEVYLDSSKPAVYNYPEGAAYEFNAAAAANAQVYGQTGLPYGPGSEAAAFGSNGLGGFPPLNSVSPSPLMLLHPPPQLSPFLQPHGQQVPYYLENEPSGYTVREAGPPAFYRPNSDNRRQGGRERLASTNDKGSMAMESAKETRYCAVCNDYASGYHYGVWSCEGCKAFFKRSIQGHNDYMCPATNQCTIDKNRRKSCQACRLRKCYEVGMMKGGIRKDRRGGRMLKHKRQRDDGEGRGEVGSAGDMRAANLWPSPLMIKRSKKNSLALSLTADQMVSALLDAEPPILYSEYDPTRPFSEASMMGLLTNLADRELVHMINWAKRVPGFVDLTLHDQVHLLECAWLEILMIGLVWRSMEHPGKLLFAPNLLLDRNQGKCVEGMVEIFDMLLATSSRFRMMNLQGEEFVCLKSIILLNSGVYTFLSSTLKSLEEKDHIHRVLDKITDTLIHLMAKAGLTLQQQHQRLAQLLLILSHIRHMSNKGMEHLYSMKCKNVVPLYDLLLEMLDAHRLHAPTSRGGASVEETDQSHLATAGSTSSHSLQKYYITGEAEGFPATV
In words: Displacement of [3H]estradiol from human ERalpha relative to estradiol. (Loss of bound radioactivity is the signal in a displacement assay; it reports binding, not function.)

For assay [2], the target named is Estrogen receptor beta (Homo sapiens) (UniProt Q92731). In words: Displacement of [3H]estradiol from human ERbeta relative to estradiol.
Assay [3] deals with Estrogen receptor (Homo sapiens) (UniProt Q92731+P03372). The assay can be described thus: Ratio of RBA for human estrogen receptor alpha to RBA for human estrogen receptor beta. The assay is classed as protein assay.
Assay [4] addresses T1, Estrogen receptor (Homo sapiens). In words: Activity at ERalpha in human HEC1 cells assessed as antagonism of estradiol-activated transcription activation relative to estradiol. The format is functional, cell-based. To be noted: HEC-1. In short, it runs like this:
(§1)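 HEC-1 cells kept in phenol red MEM with 5% calf serum plus 5% fetal calf serum, then plated in phenol red-free Improved MEM with 5% charcoal dextran-treated calf serum. Lipofectin transfection for 5 h at 37 °C with full-length human ERα or ERβ vector, 2ERE-pS2-Luc and pCMV β-galactosidase control. Ligand, 10^-8 to 10^-5 M, given with 1 nM estradiol for 24 h. Luciferase read, as percent of 10^-9 M estradiol alone. Two or more experiments.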

Assay [5] has as its target Estrogen receptor beta (Homo sapiens) (UniProt Q92731). The assay can be described thus: Activity at ERbeta in human HEC1 cells assessed as antagonism of estradiol-activated transcription activation relative to estradiol. To be noted: HEC-1. The format is functional, cell-based. The method in brief:
as §1

Calls of active or inactive are those of the source. The calls are words filed in the database; no cut-off is given here.

Estrogen receptor beta (Homo sapiens), sequence (Q92731 whole entry): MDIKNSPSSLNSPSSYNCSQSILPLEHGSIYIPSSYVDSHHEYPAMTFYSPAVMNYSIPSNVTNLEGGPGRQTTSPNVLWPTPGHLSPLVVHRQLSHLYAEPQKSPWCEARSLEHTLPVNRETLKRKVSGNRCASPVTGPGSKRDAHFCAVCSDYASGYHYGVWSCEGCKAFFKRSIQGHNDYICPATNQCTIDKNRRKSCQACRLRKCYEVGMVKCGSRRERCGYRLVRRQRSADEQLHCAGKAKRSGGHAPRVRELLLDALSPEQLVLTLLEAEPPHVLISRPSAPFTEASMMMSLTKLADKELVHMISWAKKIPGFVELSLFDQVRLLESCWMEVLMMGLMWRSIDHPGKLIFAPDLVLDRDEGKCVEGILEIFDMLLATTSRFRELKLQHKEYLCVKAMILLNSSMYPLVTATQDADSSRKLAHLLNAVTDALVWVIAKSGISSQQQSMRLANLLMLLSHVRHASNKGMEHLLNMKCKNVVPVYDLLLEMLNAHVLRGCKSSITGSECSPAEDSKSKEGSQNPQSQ
Estrogen receptor (Homo sapiens) (UniProt Q92731+P03372), sequence (Q92731 whole entry, looked up, one chain of several): as the sequence (Q92731 whole entry) above

On to `CN1C(=O)C2C3OC(C(c4ccc(O)cc4)=C3c3ccc(O)cc3)C2C1=O` (configuration not stated), for which the figures for the RBA in assay [1] and in assay [2] were 0.02% and 0.025%, respectively. Moreover, the Ratio in assay [3] turned out to be 0.8.

Regarding `O=S(=O)(Oc1ccc(O)cc1)[C@H]1CC2OC1C(c1ccccc1)=C2c1ccccc1` (stereo in doubt; exo), the RBA in assay [1] is 0.022%; in assay [2], 0.027%. In assay [3], the Ratio came to 0.82.

Turning to `COC(=O)C1=C(c2ccc(O)cc2)C2OC1C(c1ccccc1)=C2c1ccccc1` (configuration not stated), the RBA in assay [1] amounted to 0.012%; in assay [2], 0.031%. The Ratio in assay [3] turned out to be 0.39.

As to `O=C1C2C3OC(C(c4ccc(O)cc4)=C3c3ccc(O)cc3)C2C(=O)N1c1ccccc1` (configuration not stated), the RBA in assay [1] was determined as 0.013%; in assay [2], 0.017%. The Ratio in assay [3] turned out to be 0.77.

With `O=S(=O)(c1ccccc1)C1CC2OC1C(c1ccccc1)=C2c1ccccc1` (configuration not stated), the values for the RBA in assay [1] and in assay [2] were 0.008% and 0.013%, respectively. In assay [3], the Ratio was determined as 0.62.

`CCS(=O)(=O)C1CC2OC1C(c1ccc(O)cc1)=C2c1ccc(O)cc1` (configuration not stated): the RBA in assay [1] was found to be 0.1%; in assay [2] it was 0.077%. Besides, the Ratio in assay [3] is 1.3.

As for `CCOC(=O)C1C2OC(C(c3ccc(O)cc3)=C2c2ccc(O)cc2)C1C(=O)OCC` (configuration not stated), the RBA in assay [1] worked out at 0.021%; in assay [2], 0.036%. The Ratio in assay [3] came out at 0.58.

Regarding `COC(=O)C1=C(C(=O)OC)C2OC1C(c1ccc(O)cc1)=C2c1ccc(O)cc1`, the values for the RBA in assay [1] and in assay [2] were 0.009% and 0.006%, respectively. In assay [3], the Ratio amounted to 1.5.

In the case of `O=S(=O)(Oc1ccccc1)C1CC2OC1C(c1cccc(O)c1)=C2c1ccc(O)cc1` (configuration not stated), the RBA is 0.9% in assay [1] and 0.21% in assay [2]. In addition, the Ratio in assay [3] is 4.3.

With `O=S(=O)(Oc1ccccc1)[C@H]1CC2OC1C(c1ccc(O)cc1)=C2c1ccc(O)cc1` (stereo in doubt; exo), the result in assay [4] and in assay [5] was Active.

With `COC(=O)C1=C(c2ccccc2)C2OC1C(c1ccccc1)=C2c1ccccc1` (configuration not stated), the figures for the RBA in assay [1] and in assay [2] were 0.007% and 0.024%, respectively. Besides, the Ratio in assay [3] was found to be 0.29.

Turning to `COc1ccc(OS(=O)(=O)C2CC3OC2C(c2ccc(O)cc2)=C3c2ccc(O)cc2)cc1` (configuration not stated), the RBA in assay [1] is 0.32%; in assay [2], 0.1%. In assay [3], the Ratio is 3.3.

For `COc1ccc(C2=C(c3ccc(O)cc3)C3CC(S(=O)(=O)Oc4ccccc4)C2O3)cc1` (configuration not stated), the RBA in assay [1] was determined as 0.98%; in assay [2], 0.11%. Moreover, the Ratio in assay [3] is 8.9.

For `O=S(=O)(Oc1ccccc1)C1CC2OC1C(c1ccccc1)=C2c1ccccc1` (configuration not stated), the RBA worked out at 0.068% in assay [1] and 0.12% in assay [2]. Also, in assay [3], the Ratio amounted to 0.57.

In the case of `O=S(=O)(Oc1ccc(O)cc1)[C@H]1CC2OC1C(c1ccccc1)=C2c1ccccc1` (stereo in doubt; endo), the figures for the RBA in assay [1] and in assay [2] were 0.025% and 0.029%, respectively. Also, the Ratio in assay [3] was 0.86.

As for `COc1ccc(C2=C(c3ccc(O)cc3)C3CC(S(=O)(=O)c4ccccc4)C2O3)cc1` (configuration not stated), the RBA in assay [1] stood at 0.068%; in assay [2] it was 0.066%. In assay [3], the Ratio is 1.

On to `O=C1OC(=O)C2C3OC(C(c4ccccc4)=C3c3ccccc3)C12` (configuration not stated), for which the results for the RBA in assay [1] and in assay [2] were 0.014% and 0.02%, respectively. The Ratio in assay [3] was 0.7.

Consider `O=S(=O)(c1ccccc1)C1CC2OC1C(c1ccc(O)cc1)=C2c1ccc(O)cc1` (configuration not stated), for which the values for the RBA in assay [1] and in assay [2] were 0.64% and 0.059%, respectively. In addition, in assay [3], the Ratio turned out to be 11. Moreover, the outcome in assay [4] and in assay [5] was Active.

As for `O=S(=O)(c1ccccc1)C1CC2OC1C(c1cccc(O)c1)=C2c1ccc(O)cc1` (configuration not stated), the RBA in assay [1] was 0.069%; in assay [2] it was 0.037%. Further, the Ratio in assay [3] was found to be 1.9.

In the case of `O=S(=O)(Oc1ccc(O)cc1)C1CC2OC1C(c1ccc(O)cc1)=C2c1ccc(O)cc1` (configuration not stated), the RBA in assay [1] stood at 2.2%; in assay [2] it was 0.16%. Also, the Ratio in assay [3] is 14.

`O=S(=O)(Oc1ccccc1)[C@H]1CC2OC1C(c1ccc(O)cc1)=C2c1ccc(O)cc1` (stereo in doubt; endo) showed an RBA in assay [1] of 4.1%.
